Measured values published in ChEMBL document CHEMBL6115033, “Discovery of a Pyrazolopyridinone-Based MYC Inhibitor That Selectively Engages Intracellular c-MYC and Disrupts MYC-MAX Heterodimerization” (J Med Chem, 2025).
Activity calls are given as the source filed them. The calls are words filed in the database; no cut-off is given here.

Columns and labels:
MDA-MB-468 [1] = assay: Downregulation of CDC25C mRNA expression in human MDA-MB-468 cells at 25 uM incubated at 48 hrs by qRT-PCR analysis; format: functional, cell-based
Summary of the method: (§1)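 Cells (500,000/well) were cultured with or without 25 µM for the indicated time. Total RNA was extracted with TRIzol and reverse-transcribed. qPCR used SYBR green with target-gene primers, reported as ΔΔCT.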

MDA-MB-468 [2] = assay: Downregulation of SKP2 mRNA expression in human MDA-MB-468 cells at 25 uM incubated for 12 hrs by qRT-PCR analysis; format: functional, cell-based; summary of the method: as §1
P493-6 [3] = assay: Downregulation of CDK1 mRNA expression in human P493-6 cells at 25 uM incubated for 12 hrs by qRT-PCR analysis; format: functional, cell-based; summary of the method: as §1
[4] = Induction of apoptosis in human P493-6 cells assessed as viable cells at 25 uM incubated for 24 hrs by Annexin V/PI staining based flow cytometry analysis (reference value: 90.8%); format: functional; details: read-out: Activity
[5] = Induction of apoptosis in human P493-6 cells assessed as late apoptotic cells at 50 uM incubated for 24 hrs by Annexin V/PI staining based flow cytometry analysis (reference value: 6.52 %); format: functional
[6] = Antiproliferative activity against tetracycline-treated human P493-6 cells expressing MYC assessed as inhibition of cell proliferation incubated for 96 hrs by cell titer glo assay; format: functional, cell-based; details: P493-6, 96 h
Summary of the method: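 P493-6 cells (3000/well, RPMI) were seeded overnight at 37 °C, then given compounds at final 0.14–100 µM for 96 h. MYC-off cells were pretreated with 0.1 µg/mL tetracycline for 72 h. Read-out was CellTiter-Glo luminescence after equilibration to room temperature. IC50 was determined in high-MYC and MYC-off cells.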

MDA-MB-468 [7] = assay: Antitumor activity against human MDA-MB-468 cells xenografted in mouse assessed as reduction in Ki67 expression at 10 mg/kg, sc measured at 14 to 26 days by IHC analysis; details: time 14-26 day
P493-6 [8] = assay: Downregulation of CCNA2 mRNA expression in human P493-6 cells at 25 uM incubated for 12 hrs by qRT-PCR analysis; format: functional, cell-based; summary of the method: as §1
MDA-MB-468 [9] = assay: Downregulation of CDC25A mRNA expression in human MDA-MB-468 cells at 25 uM incubated at 48 hrs by qRT-PCR analysis; format: functional, cell-based; summary of the method: as §1
[10] = target: T1, c-Myc/c-Max (Homo sapiens) (UniProt P01106+P61244); assay: Disruption of MYC-MAX heterodimerization in human P493-6 cells incubated for 12 hrs; format: cell-based
Summary of the method: (§2)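 Cells were given 25 µM or DMSO for 0, 3, 5 and 12 h. Cytoplasmic and nuclear lysate fractions were pooled. 2 mg protein was immunoprecipitated with MYC antibody overnight, then protein A/G beads for 4 h at 4 °C. Bound MAX was detected by western blot and quantified relative to MYC; MAX input was also measured.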

MDA-MB-468 [11] = assay: Downregulation of E2F2 mRNA expression in human MDA-MB-468 cells at 25 uM incubated at 48 hrs by qRT-PCR analysis; format: functional, cell-based; summary of the method: as §1
[12] = target: T1, c-Myc/c-Max (Homo sapiens); assay: Disruption of MYC-MAX interaction in human MDA-MB-468 cells at 25 uM incubated for 3 to 12 hrs by immunofluorescence analysis; format: cell-based; details: time 3-12 hrs
MDA-MB-468 [13] = assay: Downregulation of CCNA2 mRNA expression in human MDA-MB-468 cells at 25 uM incubated at 48 hrs by qRT-PCR analysis; format: functional, cell-based; summary of the method: as §1
MDA-MB-468 [14] = assay: Downregulation of CDC25A mRNA expression in human MDA-MB-468 cells at 25 uM incubated for 12 hrs by qRT-PCR analysis; format: functional, cell-based; summary of the method: as §1
[15] = target: T1, c-Myc/c-Max (Homo sapiens); assay: Disruption of MYC-MAX interaction in human MDA-MB-468 cells at 25 uM incubated for 12 hrs by proximity ligation assay
P493-6 [16] = assay: Downregulation of MYC level in human P493-6 cells incubated for 24 hrs by Western blot analysis; format: functional, cell-based; details: dose <= 50.0 µM
Summary of the method: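 Cells (300,000/well) were plated 24 h, then exposed to graded concentrations or DMSO for 24 h. Laemmli lysates were run on 4–20% SDS-PAGE and immunoblotted for MYC. Levels were normalized to actin. Mean ± SD, n = 2, one-way ANOVA with Dunnett.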

P493-6 [17] = assay: Downregulation of E2F2 mRNA expression in human P493-6 cells at 25 uM incubated for 12 hrs by qRT-PCR analysis; format: functional, cell-based; summary of the method: as §1
P493-6 [18] = assay: Antiproliferative activity against tetracycline-treated human P493-6 cells expressing MYC assessed as inhibition of cell proliferation at 25 uM incubated for 96 hrs by cell titer glo assay; format: functional, cell-based
Summary of the method: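 P493-6 cells, either untreated (high MYC) or MYC-off after 0.1 µg/mL tetracycline for 72 h, were exposed to 25 µM for 96 h. Read-out was % survival by CellTiter-Glo luminescence. Mean ± SD, n = 6, unpaired t-test.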

MDA-MB-468 [19] = assay: Downregulation of CDK1 mRNA expression in human MDA-MB-468 cells at 25 uM incubated for 12 hrs by qRT-PCR analysis; format: functional, cell-based; summary of the method: as §1
[20] = Toxicity in mouse implanted with human MDA-MB-468 cells assessed as change in body weight at 10 mg/kg, po; format: organism-based; details: in vivo
MDA-MB-468 [21] = assay: Downregulation of SKP2 mRNA expression in human MDA-MB-468 cells at 25 uM incubated at 48 hrs by qRT-PCR analysis; format: functional, cell-based; summary of the method: as §1
MDA-MB-468 [22] = assay: Downregulation of CDK2 mRNA expression in human MDA-MB-468 cells at 25 uM incubated at 48 hrs by qRT-PCR analysis; format: functional, cell-based; summary of the method: as §1
[23] = target: T1, c-Myc/c-Max (Homo sapiens); assay: Disruption of MYC-MAX heterodimerization in human MDA-MB-468 cells incubated for 12 hrs; format: cell-based; summary of the method: as §2
[24] = Induction of apoptosis in human P493-6 cells assessed as necrotic cells at 25 uM incubated for 24 hrs by Annexin V/PI staining based flow cytometry analysis (reference value: 0.11 %); format: functional
MDA-MB-468 [25] = assay: Induction of apoptosis in human MDA-MB-468 cells cultured as 3D spheroids assessed as inhibition of cell growth incubated for 5 days; format: functional, cell-based; details: time 5.0 day
Summary of the method: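 Cells plated at 4000 per well in low-attachment 24-well plates and grown in Mammocult medium for 48 h to form mammospheres. Spheres then exposed to 25 uM compound for 5 days, with untreated control wells. Read-out was imaging of the mammospheres formed.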

[26] = target: T1, c-Myc/c-Max (Homo sapiens); assay: Disruption of MYC-MAX interaction in human P493-6 cells at 25 uM incubated for 3 to 12 hrs by Western blot analysis; format: cell-based; details: time 3-12 hrs; summary of the method: as §2
MDA-MB-468 [27] = assay: Induction of apoptosis in human MDA-MB-468 cells assessed as effect on PARP level at 50 uM incubated for 24 hrs
P493-6 [28] = assay: Downregulation of CDK2 mRNA expression in human P493-6 cells at 25 uM incubated for 12 hrs by qRT-PCR analysis; format: functional, cell-based; summary of the method: as §1

T1 sequence (P01106 whole entry): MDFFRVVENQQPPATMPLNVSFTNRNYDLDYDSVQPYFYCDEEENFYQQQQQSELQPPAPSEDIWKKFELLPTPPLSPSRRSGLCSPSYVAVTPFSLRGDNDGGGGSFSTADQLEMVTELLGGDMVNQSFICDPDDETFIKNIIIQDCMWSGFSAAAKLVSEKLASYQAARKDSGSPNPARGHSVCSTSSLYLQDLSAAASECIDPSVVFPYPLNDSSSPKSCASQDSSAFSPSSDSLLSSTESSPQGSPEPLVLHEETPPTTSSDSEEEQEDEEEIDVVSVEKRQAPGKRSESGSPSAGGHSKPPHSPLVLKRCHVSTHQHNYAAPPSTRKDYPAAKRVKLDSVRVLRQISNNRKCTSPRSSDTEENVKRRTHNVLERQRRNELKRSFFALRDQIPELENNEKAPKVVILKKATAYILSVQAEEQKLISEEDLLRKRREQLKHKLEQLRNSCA
T1 sequence (P61244 2-160 partner limits assumed): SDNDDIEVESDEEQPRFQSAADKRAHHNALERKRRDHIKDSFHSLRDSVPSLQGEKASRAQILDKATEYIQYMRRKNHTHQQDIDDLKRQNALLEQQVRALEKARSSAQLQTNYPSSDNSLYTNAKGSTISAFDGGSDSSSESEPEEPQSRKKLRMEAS

Activity [10]: Active | Activity [12]: Active | Activity [15]: Active | Activity [23]: Active | Activity [26]: Active
SMILES: N#Cc1cc2c(-c3ccc(Cl)cc3)nn(-c3ccccc3)c2[nH]c1=O
Activity (MDA-MB-468 [1]): Active | Activity (MDA-MB-468 [2]): Active | Activity (P493-6 [3]): Active | viability at 25 µM [4]: 85.5% | Activity [5]: 17.6% | IC50 [6]: 58.9 µM | Activity (MDA-MB-468 [7]): Active | Activity (P493-6 [8]): Active | Activity (MDA-MB-468 [9]): Active | Activity (MDA-MB-468 [11]): Active | Activity (MDA-MB-468 [13]): Active | Activity (MDA-MB-468 [14]): Active | Activity (P493-6 [16]): Dose-dependent-effect | Activity (P493-6 [17]): Active | Activity (P493-6 [18]): Active | Activity (MDA-MB-468 [19]): Active | Activity [20]: Non-toxic | Activity (MDA-MB-468 [21]): Active | Activity (MDA-MB-468 [22]): Active | Activity [24]: 0.095% | Activity (MDA-MB-468 [25]): Active | Activity (MDA-MB-468 [27]): Active | Activity (P493-6 [28]): Active
